Test results: PubChem BioAssay
Results filed as inconclusive are left out. Active and inactive are the calls of the source.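 Rule for the calls, unless noted: active = cell viability at or below a set limit in both duplicate runs, the limit being the all-compound median minus 4 SD (cut at about 23% in these data, passing the limit was not always enough); inconclusive = no clear call, values can overlap the other calls; inactive = the rest.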

What was measured:
[1] = S. cerevisiae growth inhibition in permissive medium (OD615), pilot counter-assay for S. cerevisiae lifespan shortening project, permissive growth control (AID 705;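 active = growth inhibition above 25% in both replicates, a cutoff set 3 SD above the mean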); settings: OD615, 24 h, at 10 µM, active compounds read high
Outline: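 System: Engineered DeaD yeast | Buffer or medium: SC raffinose/galactose permissive medium | Doses: 10 µM single dose, 0.25% DMSO | Times: 24 h exposure, 30 °C | Measured by: OD615 turbidity read | Read-out: Yeast growth inhibition indicated by reduced 24 h OD615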

[2] = S. cerevisiae growth inhibition in restrictive medium, OD615, pilot screen, restrictive growth control, yeast lifespan reduction project (AID 706;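 active = growth inhibition above a set limit, 3 SD over mean compound inhibition, in both replicates, cut at about 43% in these data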;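 note: modified DeaD lifespan yeast strain shifted to restrictive glucose medium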); settings: OD615, 48 h, at 10 µM, active compounds read high
Outline: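 Assay system: engineered S. cerevisiae DeaD strain; Buffer or medium: CSMM-D glucose medium; Dosing: 10 µM compound, 0.25% DMSO; Times: cell pre-growth 4 h, compound exposure 48 h, 30 °C; Detection: absorbance (optical density) measured at 615 nm.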

[3] = doxorubicin toxicity protection in MRP-1 cells – H69AR cells, CellTiter-Glo, duplicate, MRP-1 activator project, pilot screen (AID 807;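 active = viability increase at or above a cutoff of the median across tested compounds plus 3 SD, cut at about 8.5% in these data, passing the limit was not always enough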;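 note: compound pretreatment 18-22 h then 72 h combined with doxorubicin; 0% = doxorubicin alone and 100% = vehicle without doxorubicin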); settings: H69AR viability with doxorubicin, CellTiter-Glo luminescence; at 10 µM; active compounds read high
[4] = viability of HCT116 without oncogenic beta-catenin – human colon tumor cells, pilot screen (AID 823); settings: HCT116 beta-catenin knockout viability, CellTiter-Glo, 60 h; at 10 µM; active compounds read low;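 note: 0% = wells killed by 20 µM Hyamine and 100% = untreated DMSO cell wells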
[5] = viability of PTEN-null HCT116 cells – cell-based, HCT116 clonal line, CellTiter-Glo, pilot screen (AID 824;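 active = viability at or below 27.92% in each of two runs, the all-compound median minus 4 SD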;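 note: 0% = 20 µM Hyamine control and 100% = vehicle cell control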); settings: HCT116 PTEN-deleted viability, 60 h, at 10 µM, active compounds read low
[6] = RAM pathway blockade in budding yeast – dse1pr::URA3 reporter, 5-FOA selection, pilot screen (AID 869;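 active = inhibition over a set limit, the all-compound mean plus 3 SD, in both replicate runs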;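 note: 0% = DMSO wells with no growth and 100% = 10 µM 1-NA-PP1 with full growth; RAM network block rescues cells from 5-FOA so hits raise OD615 growth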); settings: S. cerevisiae dse1pr::URA3 5-FOA growth, OD615, 2 d; at 10 µM; active compounds read high; strain carries analog-sensitive mutant Cbk1 kinase
[7] = RAM signaling pathway blockade in yeast – S. cerevisiae, Pdr1DBD-CYC8 efflux-inhibited sensitized strain, primary screen (AID 1298;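 active = RAM network inhibition above 8.4% in each of two replicates, 3 SD over the compound average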;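 note: 0% = DMSO untreated cells without growth and 100% = 10 µM 1-NA-PP1 full growth; higher means more yeast growth rescued from 5-FOA killing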); settings: S. cerevisiae cbk1-as DSE1-URA3 strain, 5-FOA growth OD615, 2 d; at 50 µM; active compounds read high

O=C(NCCCc1ccccc1)C1CCN(c2nnc(-n3cccc3)s2)CC1
inactive: growth inhibition [1] -1.03% | growth inhibition [2] 0.98% | viability increase [3] 3.79% | viability [4] 93.3% | viability [5] 97% | inhibition [6] 0.175% | RAM network inhibition [7] 5.38%

OC(COc1cccc2ccccc12)CN1CCN(c2ccccn2)CC1 (stereo unspecified)
inactive: growth inhibition [1] -5.36% | growth inhibition [2] 1.3% | viability increase [3] -2.34% | viability [4] 84.9% | viability [5] 81.7% | inhibition [6] 0.445% | RAM network inhibition [7] 2.59%

CCCOc1ccc(N2C(=O)CC(N3CCN(c4ccccc4F)CC3)C2=O)cc1 (stereo unspecified)
inactive: growth inhibition [1] -0.95% | growth inhibition [2] -3.87% | viability increase [3] 1.4% | viability [4] 94.7% | viability [5] 96.4% | inhibition [6] 0.125% | RAM network inhibition [7] 7.05%

CC(C)CCNC(=O)Cn1cc2c(n1)CCCCC2
inactive: growth inhibition [1] 3.78% | growth inhibition [2] 2.78% | viability increase [3] -1.8% | viability [4] 106% | viability [5] 100% | inhibition [6] 1.82% | RAM network inhibition [7] 1.38%

CCOC(=O)C1=C(C)NC(=O)NC1c1ccco1 (stereo unspecified)
inactive: growth inhibition [1] 1.02% | growth inhibition [2] -9.79% | viability increase [3] -3.38% | viability [4] 103% | viability [5] 105% | inhibition [6] -0.995% | RAM network inhibition [7] -0.57%

CCN(Cc1ccccc1)S(=O)(=O)c1ccc(S(=O)(=O)N2CCN(CCC#N)CC2)cc1
inactive: growth inhibition [1] -8.36% | growth inhibition [2] -8.88% | viability increase [3] -4.88% | viability [4] 90.7% | viability [5] 83.9% | inhibition [6] 1% | RAM network inhibition [7] 5.6%

CCOc1ccc2nc(N3CCCC(C(=O)NCCCN4CCOCC4)C3)sc2c1 (stereo unspecified)
inactive: growth inhibition [1] -10.1% | growth inhibition [2] -15.6% | viability increase [3] -2.55% | viability [4] 86.3% | viability [5] 92.8% | inhibition [6] 1.36% | RAM network inhibition [7] 0.52%

O=C(c1ccc2nc(N3CCCCC3)sc2c1)N1CCN(Cc2ccc3c(c2)OCO3)CC1
inactive: growth inhibition [1] 2.12% | growth inhibition [2] 1.62% | viability increase [3] 1.03% | viability [4] 54.2% | viability [5] 60.2% | inhibition [6] 0.76% | RAM network inhibition [7] 1.12%

COc1cccc(C(=O)Nc2cc(=O)n(C)c(=O)n2C)c1OC
inactive: growth inhibition [1] -1.72% | growth inhibition [2] -6.04% | viability increase [3] -2.46% | viability [4] 105% | viability [5] 98.8% | inhibition [6] 1.94% | RAM network inhibition [7] 1.14%

CC(=O)C1(O)C(C)CC2C3CCC4CC(O)CCC4(C)C3=CCC21C (stereo unspecified)
inactive: growth inhibition [1] -8.11% | growth inhibition [2] -5.04% | viability increase [3] -1.36% | viability [4] 97.2% | viability [5] 90.2% | inhibition [6] 0.305% | RAM network inhibition [7] 9.58%

CCCn1c(C(O)c2ccc(OCC)cc2)nc2ccccc21 (stereo unspecified)
inactive: growth inhibition [1] -8.12% | growth inhibition [2] -1.57% | viability increase [3] -3.93% | viability [4] 94.9% | viability [5] 82.3% | inhibition [6] 1.36% | RAM network inhibition [7] -1.01%

CCOC(=O)CCc1c(C)n(CC)c2ncnn2c1=O
inactive: growth inhibition [1] -3.41% | growth inhibition [2] -0.57% | viability increase [3] -0.77% | viability [4] 102% | viability [5] 101% | inhibition [6] 0.735% | RAM network inhibition [7] 0.04%

COc1ccc(OC)c(NC(=O)CSc2nnc(Cn3c(=O)sc4ccccc43)n2C)c1
inactive: growth inhibition [1] -10.2% | growth inhibition [2] -1.53% | viability increase [3] -2.91% | viability [4] 94.3% | viability [5] 86.5% | inhibition [6] 2.36% | RAM network inhibition [7] 3.22%

CCOC(=O)c1[nH]c(C)c(C(=O)N(CC)CC)c1C
inactive: growth inhibition [1] -10.8% | growth inhibition [2] -5.69% | viability increase [3] 0.21% | viability [4] 97% | viability [5] 107% | inhibition [6] 1.27% | RAM network inhibition [7] -0.57%

CCCCCn1c(CNC(C)=O)nc2ccccc21
inactive: growth inhibition [1] -11.1% | growth inhibition [2] -13.2% | viability increase [3] 0.03% | viability [4] 93.5% | viability [5] 97.7% | inhibition [6] 0.54% | RAM network inhibition [7] 7.59%

COc1ccc(NC(=O)NCCCN2CCc3ccccc3C2)cc1
inactive: growth inhibition [1] 3.62% | growth inhibition [2] 0.72% | viability increase [3] -2.53% | viability [4] 97.3% | viability [5] 98.2% | inhibition [6] 1.15% | RAM network inhibition [7] -1.19%

CCOC(=O)C1=C(Nc2cccc(Cl)c2)OCC1=O
inactive: growth inhibition [1] -17.9% | growth inhibition [2] 3.65% | viability increase [3] -1.85% | viability [4] 102% | viability [5] 99% | inhibition [6] 2.21% | RAM network inhibition [7] 4.51%

O=C(NCc1ccco1)Nc1ccc(Br)cc1
inactive: growth inhibition [1] 3.96% | growth inhibition [2] 5.27% | viability increase [3] -2.7% | viability [4] 95.7% | viability [5] 97.7% | inhibition [6] 1.09% | RAM network inhibition [7] 5.07%

Cc1c(NC(=O)C(C)N2C(=O)C3C4C=CC(C4)C3C2=O)c(=O)n(-c2ccccc2)n1C (stereo unspecified)
inactive: growth inhibition [1] -8.7% | growth inhibition [2] -11.3% | viability increase [3] -0.72% | viability [4] 95.4% | viability [5] 93.2% | inhibition [6] 1.39% | RAM network inhibition [7] 2.56%

O=C(O)CCCCCN1C(=O)C(=O)/C(=C(/O)c2ccccc2)C1c1ccccc1 (stereo unspecified)
inactive: growth inhibition [1] -21.2% | growth inhibition [2] -18.6% | viability increase [3] 0.21% | viability [4] 100% | viability [5] 103% | inhibition [6] 3.47% | RAM network inhibition [7] 2.1%

CCn1nnc(NC(=O)c2ccc(C(C)(C)C)cc2)n1
inactive: growth inhibition [1] -24.7% | growth inhibition [2] -6.88% | viability increase [3] -0.53% | viability [4] 90.2% | viability [5] 90.9% | inhibition [6] 1.79% | RAM network inhibition [7] -0.37%

COc1ccccc1N(C(=O)NCc1ccccc1)C1=NCC(C)S1 (stereo unspecified)
inactive: growth inhibition [1] -16% | growth inhibition [2] -11.9% | viability increase [3] -3.44% | viability [4] 93.4% | viability [5] 89.2% | inhibition [6] 2.22% | RAM network inhibition [7] 7.42%

CC1CC(C)CN(C(=O)CSc2nnc(-c3ccc(F)cc3)o2)C1 (stereo unspecified)
inactive: growth inhibition [1] -2.08% | growth inhibition [2] 5.43% | viability increase [3] -0.28% | viability [4] 94.5% | viability [5] 99.8% | inhibition [6] 0.645% | RAM network inhibition [7] 2.78%

CCOC(=O)C1CCCN(Cc2nc(N)nc(Nc3ccccc3OC)n2)C1 (stereo unspecified)
inactive: growth inhibition [1] -0.44% | growth inhibition [2] -2.06% | viability increase [3] -3.66% | viability [4] 88.8% | viability [5] 83.4% | inhibition [6] 0.15% | RAM network inhibition [7] 0.43%

CCOCCOCN(C#N)c1nc(OC)nc(N(C)C)n1
inactive: growth inhibition [1] -5.92% | growth inhibition [2] 0.69% | viability increase [3] 1.74% | viability [4] 102% | viability [5] 99.9% | inhibition [6] 0.555% | RAM network inhibition [7] 2.46%

Cc1cccc(-n2c(O)c(C=Nc3ccc4c(c3)OCO4)c3ccccc3c2=O)n1
inactive: growth inhibition [1] 1.54% | growth inhibition [2] -8.37% | viability increase [3] -0.5% | viability [4] 89.3% | viability [5] 80.2% | inhibition [6] 0.93% | RAM network inhibition [7] 2.46%

CCOC(=O)c1ccc(N2C(=O)C3ON(c4ccccc4)C(c4ccco4)C3C2=O)cc1 (stereo unspecified)
inactive: growth inhibition [1] -17.9% | growth inhibition [2] 5.19% | viability increase [3] -4.17% | viability [4] 102% | viability [5] 93.4% | inhibition [6] 1.73% | RAM network inhibition [7] 4.07%

O=C(CNS(=O)(=O)c1cccc2nsnc12)NC1CCCCC1
inactive: growth inhibition [1] -8.49% | growth inhibition [2] -16.5% | viability increase [3] -1.47% | viability [4] 96.2% | viability [5] 92.3% | inhibition [6] 1.06% | RAM network inhibition [7] 1.3%

CCCCC(=O)Nc1ncc2c(n1)CC(C)(C)CC2=O
inactive: growth inhibition [1] -7.95% | growth inhibition [2] -5.04% | viability increase [3] -2.35% | viability [4] 96.1% | viability [5] 98.2% | inhibition [6] 2.94% | RAM network inhibition [7] 1.03%

O=C(Cn1nc(Cc2cccnc2)c2ccccc2c1=O)NCc1ccc2c(c1)OCO2
inactive: growth inhibition [1] 1.71% | growth inhibition [2] 5.04% | viability increase [3] -1.57% | viability [4] 97% | viability [5] 94.7% | inhibition [6] 0.55% | RAM network inhibition [7] -0.05%

O=C(O)c1ccc(NS(=O)(=O)c2ccc3c(c2)OCCO3)cc1
inactive: growth inhibition [1] 4.96% | growth inhibition [2] -3.53% | viability increase [3] 0.04% | viability [4] 107% | viability [5] 108% | inhibition [6] 0.975% | RAM network inhibition [7] 1.55%

Cc1ccc(-c2nnc(SCC(=O)Nc3ccccc3F)o2)cc1
inactive: growth inhibition [1] -11.9% | growth inhibition [2] 2.46% | viability increase [3] -0.16% | viability [4] 41.8% | viability [5] 37.8% | inhibition [6] 4.38% | RAM network inhibition [7] 5.9%

Cc1cc(Nc2c(C)cccc2C)n2nc(C)nc2n1
inactive: growth inhibition [1] -4.35% | growth inhibition [2] 7.11% | viability increase [3] -0.85% | viability [4] 104% | viability [5] 111% | inhibition [6] 2.33% | RAM network inhibition [7] 0.16%
